In ChEMBL document CHEMBL1136568 (Bioorg Med Chem Lett, 2003) one finds IC50, Ratio and Ki data, which are given here for 31 molecules.

Assay [1] addresses T1, Inosine-5'-monophosphate dehydrogenase 2 (Homo sapiens, UniProt P12268). Description: Inhibition of human inosine monophosphate dehydrogenase IMPDH II. In outline:
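Human type II IMPDH expressed in and purified from E. coli, used at 40 nM. Buffer: 0.1 M Tris, 0.1 M KCl, 3 mM EDTA, pH 8.0, with 400 µM IMP and 2 mM DTT. Compounds were added from DMSO to a final 2.5% DMSO. NAD (400 µM final) started the reaction. After 2 h at 25°C, NADH was read at 340 nm. IC50 came from a four-parameter logistic fit.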

For assay [2], the target named is T2, Inosine-5'-monophosphate dehydrogenase 1 (Homo sapiens, UniProt P20839). Description: Ratio of IC50(Type I) to IC50(Type II).
Target sequence in this assay (P20839 2-514 limits assumed): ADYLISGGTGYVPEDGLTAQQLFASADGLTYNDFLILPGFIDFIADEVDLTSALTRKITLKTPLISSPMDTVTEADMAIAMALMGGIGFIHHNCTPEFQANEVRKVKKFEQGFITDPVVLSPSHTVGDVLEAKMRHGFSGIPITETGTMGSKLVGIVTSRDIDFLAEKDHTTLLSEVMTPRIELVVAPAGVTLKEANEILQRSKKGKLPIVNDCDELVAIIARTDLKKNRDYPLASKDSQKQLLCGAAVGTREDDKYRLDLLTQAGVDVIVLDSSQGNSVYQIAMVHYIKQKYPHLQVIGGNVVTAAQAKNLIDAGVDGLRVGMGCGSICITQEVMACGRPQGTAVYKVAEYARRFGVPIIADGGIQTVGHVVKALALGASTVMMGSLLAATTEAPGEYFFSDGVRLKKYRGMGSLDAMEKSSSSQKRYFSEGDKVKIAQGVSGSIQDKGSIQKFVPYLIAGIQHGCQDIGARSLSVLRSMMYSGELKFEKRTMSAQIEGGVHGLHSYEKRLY
In assay [3] the test system is CCRF-CEM. Description: Inhibitory activity against CEM cell proliferation. To be noted: Homo sapiens. The assay is classed as functional, cell-based.
For assay [4], the target named is T2, Inosine-5'-monophosphate dehydrogenase 1. Description: Inhibitory activity against inosine monophosphate dehydrogenase IMPDH type I.
Target sequence in this assay (P20839 whole entry): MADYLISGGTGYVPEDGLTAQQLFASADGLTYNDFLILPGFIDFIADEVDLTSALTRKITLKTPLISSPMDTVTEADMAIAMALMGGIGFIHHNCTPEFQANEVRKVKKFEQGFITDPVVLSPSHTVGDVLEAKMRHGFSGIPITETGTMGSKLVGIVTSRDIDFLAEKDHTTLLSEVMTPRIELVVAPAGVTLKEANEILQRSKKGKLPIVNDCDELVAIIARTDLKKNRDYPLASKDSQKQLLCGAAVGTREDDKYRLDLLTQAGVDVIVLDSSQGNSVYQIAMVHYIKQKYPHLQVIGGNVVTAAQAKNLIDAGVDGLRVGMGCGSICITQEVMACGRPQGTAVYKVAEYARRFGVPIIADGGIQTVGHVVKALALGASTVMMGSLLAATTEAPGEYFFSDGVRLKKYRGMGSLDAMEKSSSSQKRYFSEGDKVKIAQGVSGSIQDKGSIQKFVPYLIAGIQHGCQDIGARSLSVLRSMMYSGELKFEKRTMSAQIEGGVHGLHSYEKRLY
Assay [5] deals with T1, Inosine-5'-monophosphate dehydrogenase 2. Description: Inhibitory activity against IMPDH II with respect to IMP and NAD.

Some results are limits rather than exact numbers.

For orientation: IC50 means the point on the concentration scale where inhibition reaches its midpoint. High values mean a need for much substance, low ones inhibition by little substance. For the molecule `COc1cc2nc(-c3cccc(C(=O)O)c3)cc(O)c2cc1-c1cnco1`, in assay [1], the IC50 worked out at 160 nM. Consider `COc1cc2nc(-c3ccsc3)cc(O)c2cc1-c1cnco1`, for which, in assay [2], the Ratio amounted to 6. Besides, the values for the IC50 in assay [1], in assay [3] and in assay [4] were 9 nM, 340 nM and 55 nM, respectively.

In turn, `COc1cc2nc(-c3cccnc3)cc(O)c2cc1-c1cnco1` gave an IC50 in assay [1] of 70 nM. In assay [1], `COc1cc2nc(-c3cc(C)ccc3C)cc(O)c2cc1-c1cnco1` had an IC50 of 29 nM.

With `CNc1cc(O)c2cc(-c3cnco3)c(OC)cc2n1`, the IC50 in assay [1] came to 220 nM. The same measure, in the same setting: with `COc1cc2nc(C)cc(O)c2cc1-c1cnco1` the figure was 110 nM; with `COc1cc2nc(-c3cccs3)cc(O)c2cc1-c1cnco1`, 63 nM; with `COc1cc2nc(N(C)C)cc(O)c2cc1-c1cnco1`, 200 nM. In the case of `COc1cc2nc(-c3ccc(C(=O)O)cc3)cc(O)c2cc1-c1cnco1`, the IC50 in assay [1] is greater than 1000 nM. On to `COc1cc2nc(-c3ccc(Br)cc3)cc(O)c2cc1-c1cnco1`, for which the IC50 in assay [1] came out at 5 nM. Take `COc1cc2nc(-c3ccc(C)c(Br)c3)cc(O)c2cc1-c1cnco1`: it took 19 nM to reach half-maximal inhibition in assay [1] (IC50). As for `COc1cc2nc(-c3ccc(C)c(C)c3)cc(O)c2cc1-c1cnco1`, the Ratio in assay [2] was greater than 17. Moreover, the half-inhibitory concentration (IC50) was less than 5 nM in assay [1], 410 nM in assay [3] and 83 nM in assay [4]. In the same order, the values of `COc1ccc(-c2cc(O)c3cc(-c4cnco4)c(OC)cc3n2)cc1` are greater than 18, less than 5 nM, 370 nM and 90 nM. In the case of `COc1cc2nc(-c3ccoc3)cc(O)c2cc1-c1cnco1`, in assay [1], the half-maximal inhibitory concentration (IC50) is 32 nM. On the same count and under the same terms, with `COc1cc2nc(-c3ccc(O)cc3)cc(O)c2cc1-c1cnco1` the figure was 43 nM; with `COc1cc2nc(-c3cccc(S(C)(=O)=O)c3)cc(O)c2cc1-c1cnco1`, 160 nM. A word on the Ki: it is the dissociation constant of the complex between target and ligand, obtained from inhibition or displacement. Read a high Ki as lower affinity. Consider `COc1cc2nc(-c3ccccc3)cc(O)c2cc1-c1cnco1`, for which, in assay [2], the Ratio amounted to 12. The molecule also displayed a Ki in assay [5] of 7 nM. The IC50 in assay [1] turned out to be 8 nM; in assay [3], 690 nM; in assay [4], 99 nM. As for `COc1cc2nc(-c3cccc(O)c3)cc(O)c2cc1-c1cnco1`, half-maximal inhibition in assay [1] (IC50) was put at 18 nM.

In turn, `COc1cc2nc(-c3cccc(Br)c3)cc(O)c2cc1-c1cnco1` returned an IC50 in assay [1] of 22 nM. Still for that read-out and setting: in the case of `COc1cc2nc(-c3ccncc3)cc(O)c2cc1-c1cnco1` it was 46 nM; in that of `COc1cc2nc(-c3ccccc3C)cc(O)c2cc1-c1cnco1`, 65 nM. The same measure, in the same setting: with `COc1cc2nc(-c3ccccn3)cc(O)c2cc1-c1cnco1` the figure was 43 nM. For `COc1cc2nc(-c3cccc(C)c3)cc(O)c2cc1-c1cnco1`, the Ratio in assay [2] was determined as 30. Also, the 50% inhibitory concentration (IC50) in assay [1] amounted to 5 nM; in assay [3], 1100 nM; in assay [4], 150 nM. In turn, `COc1c(C)c2c(c(O)c1C/C=C(\C)CCC(=O)O)C(=O)OC2` [MYCOPHENOLIC ACID] came in with an IC50 in assay [4] of 55 nM. As for `COc1cc2nc(-c3ccc(C)cc3)cc(O)c2cc1-c1cnco1`, in assay [2], the Ratio was greater than 9. The values for the IC50 in assay [1], in assay [3] and in assay [4] were less than 5 nM, 560 nM and 46 nM, respectively. As to `COc1cc2nc(C(C)(C)C)cc(O)c2cc1-c1cnco1`, in assay [1], the IC50 was greater than 10000 nM.

Consider `COc1cc2nccc(O)c2cc1-c1cnco1`, for which, in assay [1], the IC50 worked out at 300 nM.

Regarding `COc1cc2nc(-c3ccccc3)c(C)c(O)c2cc1-c1cnco1`, in assay [1], 65 nM corresponded to half-maximal inhibition (IC50). For the molecule `COc1cc2nc(Cc3ccccc3)cc(O)c2cc1-c1cnco1`, in assay [1], the IC50 was 180 nM. `COc1cc(NC(=O)Nc2cccc(C)c2)ccc1-c1cnco1`: in assay [2], the Ratio was found to be 2.9. Moreover, the IC50 in assay [3] amounted to 320 nM; in assay [4], 55 nM. The molecule `COc1cc2nc(-c3cscn3)cc(O)c2cc1-c1cnco1` returned an IC50 in assay [1] of 34 nM.
